High-throughput results (PubChem BioAssay)
ADAM17 inh – ADAM17 inhibitors, primary screen, biochemical, QFRET. Disintegrin and metalloproteinase domain-containing protein 17 (Homo sapiens), P78536. AID 720648, 2013. 370,000 compounds, 0.83% hits. inhibition, % at 6.95 µM. recombinant ADAM17, EDANS/DABCYL FRET peptide cleavage;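 active = inhibition above the mean of compounds lying between control limits plus 3 SD, set per campaign, cut at about 8.5% in these data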
Target sequence (P78536 215-824 limits assumed): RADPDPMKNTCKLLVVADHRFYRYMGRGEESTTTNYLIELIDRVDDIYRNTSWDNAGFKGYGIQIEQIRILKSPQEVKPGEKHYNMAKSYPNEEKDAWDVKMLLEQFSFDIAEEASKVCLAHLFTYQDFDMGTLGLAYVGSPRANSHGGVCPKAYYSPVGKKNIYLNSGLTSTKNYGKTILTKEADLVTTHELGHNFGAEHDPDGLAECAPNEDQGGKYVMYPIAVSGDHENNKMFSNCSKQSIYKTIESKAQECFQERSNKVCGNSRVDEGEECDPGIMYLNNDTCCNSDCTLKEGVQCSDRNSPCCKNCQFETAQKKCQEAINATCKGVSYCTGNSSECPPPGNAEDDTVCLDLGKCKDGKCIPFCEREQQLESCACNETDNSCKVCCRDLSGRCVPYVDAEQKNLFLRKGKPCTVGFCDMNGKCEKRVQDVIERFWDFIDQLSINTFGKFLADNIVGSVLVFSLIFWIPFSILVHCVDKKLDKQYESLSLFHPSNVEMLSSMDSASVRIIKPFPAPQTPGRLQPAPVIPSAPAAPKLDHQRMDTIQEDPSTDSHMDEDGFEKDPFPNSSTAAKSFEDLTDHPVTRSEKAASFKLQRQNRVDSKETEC
SKN-1 block – suppressors of acrylamide-induced Pgst-4::GFP reporter in worms, primary screen, SKN-1 inhibitor project, whole organism, uHTS, GFP/RFP fluorescence ratio, strain VP596; AID 624304, 2012; inhibition, % at 21.8 µM; C. elegans VP596 Pgst-4::GFP/RFP ratio, 24 h; 360,000 compounds, 0.49% hits;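 active = interference check ratio from 0.5 to 1.5 plus GFP to RFP signal ratio inhibition reaching or exceeding a fixed threshold, cut at about 30% in these data, passing the limit was not always enough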
GRIN3A LBD mod – binders of NR3A ligand-binding domain, primary screen, biophysical, differential scanning fluorimetry, uHTS; 340,000 compounds, 2.5% hits; AID 1259313, 2017; Glutamate receptor ionotropic, NMDA 3A (GRIN3A) ligand-binding domain; NR3A LBD differential scanning fluorimetry, Tm shift; 0% = protein alone, 100% = glycine-bound protein; Tm shift relative to glycine control, % at 25 µM;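 active = melting temperature shift of at least 10% of the positive control shift, at one fixed dose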
MT1-MMP act inh – blockers of MT1-MMP proenzyme processing, primary screen, HT1080 RFP-PRO-GFP cells, GFP/RFP fluorescence. Matrix metalloproteinase-14 (Homo sapiens), P50281. GFP/RFP ratio fluorescence, overnight; percent of plate control window, DMSO zero. GFP/RFP ratio change, % at 20 µM. 360,000 compounds, 0.061% hits. AID 651647, 2012;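 active = GFP/RFP ratio change of at least 30% with cell ATP level not reduced by more than half and red fluorescence within 50% of control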
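Test system: HT1080 RFP-PRO-GFP cells; Benchmarks: DMSO and RFP-L50D-GFP cell wells; Timing: cells overnight before dosing, compound overnight, 37 °C, 5% CO2; Compound: one 20 µM compound dose with 1% DMSO; Read-out: GFP/RFP fluorescence ratio.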
MPTP inh – mitochondrial permeability transition pore inhibitors, primary screen, biochemical, isolated mouse mitochondria, absorbance; Ca2+ swelling absorbance, 30 min; inhibition, % at 10 µM; 360,000 compounds, 1.4% hits;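 active = inhibition of 50% or more, scaled per plate between neutral and stimulator controls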
ADAM10 inh – human ADAM10 inhibitors, primary screen, biochemical, QFRET, HTS. recombinant ADAM10, EDANS/DABCYL FRET peptide cleavage, 3 h. inhibition, % at 7 µM. 370,000 compounds, 0.62% hits. AID 720582, 2013;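 active = inhibition above a per-campaign cutoff equal to the mean of compounds falling between control-based bounds plus 3 SD, cut at about 20% in these data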
Rh123 counter – fluorescence retest of MPTP screen hits in isolated mitochondria, single concentration; shares compounds with MPTP inh; membrane potential, Rhodamine 123 fluorescence; inhibition, % at 10 µM; 5,000 compounds, 78% hits; in the data active = inhibition above about 22%
MPTP swell DR – mitochondrial permeability transition pore inhibitors, dose response, biochemical, absorbance, uHTS hits | shares compounds with MPTP inh | 780 compounds, 58% hits | isolated mitochondria swelling | IC50, µM; in the data active = IC50 below about 20 µM
MPTP counter DR – fluorescent counter-screen in isolated mitochondria, dose response, counter-screen for MPTP inhibitor project, biochemical, fluorescence, uHTS hits; shares compounds with MPTP inh; IC50, µM; isolated mitochondria counterscreen, fluorescence read-out; 780 compounds, 49% hits; in the data active = IC50 below about 80 µM
Hits are given with their value; – = inactive; · = no result shown. Only some compounds are listed: those with a hit (about 4.7% of all), similar ones and a draw of the others.

SMILES	ADAM17 inh	SKN-1 block	GRIN3A LBD mod	MT1-MMP act inh	MPTP inh	ADAM10 inh	Rh123 counter	others
O=C(O)CCCN1C(=O)C2C3CCC(O3)C2C1=O (configuration not stated)	–	–	–	–	–	–	·
Cc1csc2c(N3CCN(C(=S)Nc4ccc(F)cc4F)CC3)ncnc12	–	–	–	–	92	–	91
O=C(NNC(=S)Nc1cccc(C(F)(F)F)c1)c1cccc(Cl)c1	–	–	25	–	94	–	86
COc1ccc(OCc2nnc(SCC(=O)N3CCCC3)o2)cc1	–	–	–	–	–	–	·
COC(=O)COc1ccccc1/C=C1/NC(=O)NC1=O	–	–	–	–	–	–	·
COCCN=c1scc(-c2ccc3c(c2)NC(=O)CO3)n1/N=C(\C)c1ccc(O)cc1	–	–	–	–	–	–	·
CCn1c2c(c(=N)c3c1CCC3)CCCC2	–	–	–	–	–	–	·
CCCCCOc1ccc(Br)cc1/C(C)=N/NC1=NCCN1	–	–	–	–	93	–	24
COc1cccc(NC(=O)Nc2ccc3c(c2)N(C)C(=O)CS3)c1	–	–	–	–	88	–	78
COc1ccc([C@H]2CC(=O)C=C(c3ccc(CNC(=O)OC(C)(C)C)cc3)C2)cc1	–	–	–	–	70.9	–	80.4
Cc1cccc(Cn2nc(C(C)(C)C)cc2C(=O)N2CCOCC2)c1	–	–	–	–	–	–	·
Cc1cc(/C=C2\SC(=S)NC2=O)cc(C)c1O	–	–	–	–	–	–	·
O=C(NCc1csc(-c2cccs2)n1)Nc1ccc(C(F)(F)F)cc1	–	–	–	–	66	–	77
CCOC(=O)c1c(C)[nH]c(C(=O)N/N=C/c2ccc(Br)cc2)c1C	–	–	–	–	99.4	–	75.8
CCN(C(=O)COC(=O)c1ccc2c(c1)OCO2)c1c(N)n(Cc2ccccc2)c(=O)[nH]c1=O	–	–	–	–	–	–	·
CCC(C)(C)C(=O)Nc1cc([N+](=O)[O-])ccc1F	–	–	–	–	–	–	·
COc1cc2nc(C3CCC3)n(NC(=O)C3CCC(OC)CC3)c(=O)c2cc1OC (configuration not stated)	–	–	–	–	–	–	·
COc1ccccc1N=C1SCC(=O)N1c1ccccc1OC	–	–	–	–	–	–	·
O=C(Nc1cccc(-c2cccc(F)c2)c1)C1CCN(CC2CCOC2)CC1 (configuration not stated)	–	–	–	–	–	–	·
O=C(Nc1ccc(Cl)c(Cl)c1)N1CCSC1c1ccco1 (configuration not stated)	–	–	–	–	92	–	91
Cc1cc(OC(F)F)ccc1NC(=O)Nc1ccc([N+](=O)[O-])cc1	–	–	–	–	99	–	86
CCOC(=O)Cc1nnc2c(Nc3ccccc3F)nc3nonc3n12	–	–	–	–	92	–	125
COc1ccccc1N(CC(O)Cn1nc(C)cc1C)S(=O)(=O)c1ccccc1 (configuration not stated)	–	–	–	–	–	–	·
COC(=O)c1ccc2c(=O)n(CCCCCC(=O)N3CCN(c4ccccc4)CC3)c(=O)[nH]c2c1	–	–	–	–	64.5	–	46.1
COc1cc(CNC2CCCC2)cc(Cl)c1OCc1ccccc1Cl	·	–	–	–	82	·	–
SMILES	ADAM17 inh	SKN-1 block	GRIN3A LBD mod	MT1-MMP act inh	MPTP inh	ADAM10 inh	Rh123 counter	others
O=C(Nc1cccc([N+](=O)[O-])c1)NC1CCCCCCC1	–	–	–	–	80	–	95
COc1cc(C)c(NC(=S)Nc2ccc(Cl)c(Cl)c2)cc1OC	–	–	–	–	100	–	82
COCc1c(C#N)c(NCc2cc(OC)c(OC)c(OC)c2)nc(C)c1[N+](=O)[O-]	–	–	–	–	75.4	–	33.7
Cc1cc(C)c(N2C(=O)C3C4CC(=O)C(c5ccccc54)C3C2=O)c(C)c1 (configuration not stated)	–	–	–	–	–	–	·
O=C(Cc1ccc(Br)cc1)NCCc1ccc(Cl)cc1Cl	–	–	–	–	50	–	68
CN1CCN(c2ccc(Cl)cc2NC(=O)/C=C/c2cccc(F)c2)CC1	–	–	–	–	73.9	–	–	MPTP swell DR=6.75;MPTP counter DR=–
COc1ccccc1NC(=O)CC1C(=O)NCCN1C(=O)Nc1ccccc1 (configuration not stated)	–	–	–	–	–	–	·
Cc1ccc(S(=O)(=O)Nc2cccc(C(=O)N3CCOCC3)c2)cc1	–	–	–	–	–	–	·
Cc1cccc(NC(=O)c2n[nH]c([N+](=O)[O-])c2Br)c1C	–	–	–	–	87.2	–	85.8
CC(=O)c1ccc2c3c(cccc13)C(=O)N(CCc1ccccc1)C2=O	–	–	–	–	–	–	·
CCOC(=O)c1ccc(NC(=O)CCc2nc(-c3cccc(C)c3)no2)cc1	–	–	–	–	85	–	91
CCOC(=O)C1(Cc2ccccc2)CCCN(Cc2cnn(CC)c2)C1 (configuration not stated)	–	–	–	–	64	–	–	MPTP swell DR=–;MPTP counter DR=–
O=C(Nc1ccc(Cl)cc1)Nc1csc([N+](=O)[O-])c1	–	–	32.8	–	78.8	–	78.4
Cc1ccc(S(=O)(=O)C(C#N)c2nc3ccccc3nc2OCCO)cc1 (configuration not stated)	–	–	–	–	–	–	·
CCOC(=O)CSc1nnc(NCC(=O)OC(C)C)c(=O)[nH]1	–	–	–	–	63	–	–	MPTP swell DR=–;MPTP counter DR=–
NC(=O)COC(=O)c1c2c(nc3ccccc13)CCCC2	–	–	–	–	–	–	·
COc1ccc2cc1Oc1ccc(cc1)CC1c3c(cc(OC)c4c3Oc3cc5c(cc3O4)CCNC5C2)CCN1C (configuration not stated)	·	–	–	–	78	·	–
CSc1ncc(-c2ccccc2)cn1	–	–	–	–	–	–	·
CCn1cc(CN2CCCC(C(=O)c3ccc(-c4ccccc4)cc3)C2)cn1 (configuration not stated)	–	–	–	–	58	–	–	MPTP swell DR=19;MPTP counter DR=26
COC(=O)c1cc(OC)c(OC)cc1NC(=S)Nc1cccc(Cl)c1	–	–	–	–	91	–	110
O=C(COc1ccc(Br)cc1)Nc1ccncc1	–	–	–	–	55	–	58
Cc1cc(NC(=O)c2cccc(S(=O)(=O)N3c4ccccc4CC3C)c2)no1 (configuration not stated)	–	–	–	–	–	–	·
Cc1ccccc1OCC(=O)N/N=C/c1ccc2c(c1)OCCO2	–	–	–	–	–	–	·
